Data on 43 compounds can be found in PubChem BioAssay AID1665 (Sanford-Burnham Center for Chemical Genomics, 2009).

SMILES strings stand for the structures. The whole screen tested about 190,000 compounds, of which about 590 (0.31%) were called active. The sample holds actives, similar compounds and a random draw of the others, so the mix is not that of the screen.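 The calls were made as follows: active = nuclear translocation activity above 50% at 5 µM, with a well cell count of 50 or more; inconclusive = wells under 50 cells across six images, flagged as toxic; inactive = the rest.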

This experiment in a line: modulators of beta-catenin nuclear translocation, primary screen, imaging, HeLa cells, immunofluorescence, high-content (AID 1665).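 As to nuclear translocation activity: per-cell ratio of nuclear to cytoplasmic median beta-catenin stain intensity; plate controls were DMSO negative control for no effect and GSK-3 inhibitor IX positive control for full effect.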 Particulars: at 5 µM; cell count: measured here: cell count, cytotoxicity flag; nuclear translocation activity: stronger effect = higher value. A digest of the protocol: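 Technique: fluorescence imaging of beta-catenin antibody stain plus DAPI / Material: human HeLa cell line / Incubation: compound treatment 24 h, 37°C, 5% CO2 / Read-out basis: % activation of per-cell nuclear versus cytoplasmic median beta-catenin signal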
As for `COc1cc(C=O)ccc1Oc1nnnn1-c1ccccc1`, the cell count is 1310 cells and the nuclear translocation activity was -0.4% (inactive).

Take `COc1cc2c(cc1OC)C(/C=C/c1ccco1)=NCC2`: the cell count is 1310 cells and the nuclear translocation activity is 2% (inactive).

Regarding `Oc1ccc(N=Cc2c(O)ccc3ccccc23)cc1`, the cell count came out at 1240 cells and the nuclear translocation activity is -1.5% (inactive).

`Cc1cccc(N(C)C(=O)c2cc3c(=O)[nH]c4ccc(C)cc4c3s2)c1`: the cell count is 369 cells and the nuclear translocation activity was 61.3% (active).

Consider `O=C(COC(=O)c1cc(S(=O)(=O)N2CCCCC2)ccc1Cl)NCc1ccco1`, for which the cell count worked out at 1080 cells and the nuclear translocation activity is -1.5% (inactive).

With `Cc1nc(-c2nnc(SCC(=O)Nc3cc(C(F)(F)F)cc(C(F)(F)F)c3)n2C)cs1`, the cell count came to 1370 cells and the nuclear translocation activity was -0.7% (inactive).

Turning to `COCCCn1c(-c2cccs2)nc2nc3ccccc3nc21`, the cell count was found to be 1370 cells and the nuclear translocation activity is -0.5% (inactive).

`Cc1nn2c(NCCN(C)C)c3c(nc2c1-c1ccccc1)CCC3`: the cell count amounted to 1430 cells and the nuclear translocation activity is 0.3% (inactive).

Consider `CCS(=O)(=O)c1cc([N+](=O)[O-])c(Sc2ccccc2N)s1`, for which the cell count is 1180 cells and the nuclear translocation activity is -2.4% (inactive).

Regarding `NS(=O)(=O)c1ccc(NC2=CC(c3ccc(F)cc3)N(c3ccc(S(N)(=O)=O)cc3)C2=O)cc1` (stereo unspecified), the cell count stood at 1320 cells and the nuclear translocation activity is 0.9% (inactive).

For the compound `COc1ccc(C(=O)N/N=C2\CCS(=O)(=O)c3ccc(F)cc32)cc1OC`, the cell count amounted to 1320 cells and the nuclear translocation activity was 0.5% (inactive).

Take `COc1ccc2nc(Nc3nc4ccc(NC(C)=O)cc4s3)sc2c1`: the cell count was 875 cells and the nuclear translocation activity is 2.8% (inactive).

On to `CCNC(=O)CCc1nc(-c2ccc(C)cc2)no1`, for which the cell count is 1360 cells and the nuclear translocation activity was -0.5% (inactive).

`COc1ccc(C2=NOC(C(=O)NCc3ccco3)C2)cc1OC` (stereo unspecified): the cell count came to 701 cells and the nuclear translocation activity was 166% (active).

Regarding `CCN(CC)c1ccc(/C=N/NC(=O)c2cnccn2)c(O)c1`, the cell count amounted to 1050 cells and the nuclear translocation activity was 12.5% (inactive).

In the case of `Cc1ccc(S(=O)(=O)N(C)CC(=O)OCC(=O)Nc2ccccc2)cc1`, the cell count is 1320 cells and the nuclear translocation activity was -1.1% (inactive).

Turning to `COc1ccc(Nc2cc(C)nc(-n3nc(C)cc3C)n2)cc1`, the cell count was 451 cells and the nuclear translocation activity was 249% (active).

In the case of `O=C(N/N=C/c1ccc([N+](=O)[O-])cc1)c1c[nH]c2ccccc12`, the cell count turned out to be 1150 cells and the nuclear translocation activity is -1.5% (inactive).

Turning to `Cc1ccc(OCC(=O)N/N=C\c2ccco2)c(C)c1`, the cell count stood at 1340 cells and the nuclear translocation activity was -1.4% (inactive).

Regarding `CC(CNS(=O)(=O)c1ccc(Br)cc1)CN(C)C` (stereo unspecified), the cell count turned out to be 1320 cells and the nuclear translocation activity was 0.2% (inactive).

Regarding `CCCC(=O)Nc1nc2ccc(NC(=O)c3c(F)c(F)c(OC)c(F)c3F)cc2s1`, the cell count worked out at 260 cells and the nuclear translocation activity was 57.6% (active).

Regarding `Cc1ccc2[nH]c(=O)c(CC=C(Cl)Cl)c(C)c2c1`, the cell count was determined as 484 cells and the nuclear translocation activity was -1.1% (inactive).

Regarding `Cc1ccc(/C=N/NC(=O)COc2ccccc2-c2ccccc2)cc1`, the cell count turned out to be 162 cells and the nuclear translocation activity was 107% (active).

As for `CCOc1ccccc1NC(=O)CCc1ccc(C)o1`, the cell count was determined as 1160 cells and the nuclear translocation activity was -2% (inactive).

`O=C(COc1ccccc1)N1CCN=C1SCc1cccc(F)c1`: the cell count came out at 1330 cells and the nuclear translocation activity was 0.4% (inactive).

Turning to `COc1ccccc1/C=N\Nc1cc(C)nc(-n2nc(C)cc2C)n1`, the cell count amounted to 900 cells and the nuclear translocation activity was 0.7% (inactive).

In the case of `CCCNc1c(N)c(=O)c1=O`, the cell count turned out to be 1380 cells and the nuclear translocation activity was -0.4% (inactive).

Regarding `COc1cc(NC(=O)c2ccc(CNc3c(N4CCCC4)c(=O)c3=O)cc2)cc(OC)c1OC`, the cell count was 1340 cells and the nuclear translocation activity is -0.2% (inactive).

As for `Nc1nnnn1/N=C/c1cc([N+](=O)[O-])ccc1O`, the cell count is 1250 cells and the nuclear translocation activity is 2.2% (inactive).

With `O=C(N/N=C/c1cccc([N+](=O)[O-])c1)c1ccncc1`, the cell count came to 1370 cells and the nuclear translocation activity is -0.3% (inactive).

Turning to `Cc1ccc(N2NC(=O)/C(=C/C=C/c3ccco3)C2=O)cc1C`, the cell count is 1100 cells and the nuclear translocation activity was 1.3% (inactive).

In the case of `Cc1cc(-c2n[nH]c(=S)n2/N=C/c2ccco2)n[nH]1`, the cell count was 1280 cells and the nuclear translocation activity is -0.9% (inactive).

Regarding `COc1ccc(C(=O)n2nc(-c3ccc(C)cc3)nc2N)cc1OC`, the cell count stood at 579 cells and the nuclear translocation activity is 100% (active).

As for `Cc1ccc(/C=N/NC(=S)NC2CCCCC2)o1`, the cell count is 1310 cells and the nuclear translocation activity was -0.8% (inactive).

For the compound `CCOC(=O)C1CCN(c2c(Nc3cc(C)cc(C)c3)c(=O)c2=O)CC1`, the cell count is 1340 cells and the nuclear translocation activity is 0.9% (inactive).

For the compound `Cc1ccc(C(=O)Nc2nc(N)n(-c3ccccc3)n2)cc1`, the cell count was found to be 1180 cells and the nuclear translocation activity is -1.1% (inactive).

`COc1ccc(Nc2nc(Cl)nc(NCc3ccco3)n2)cc1`: the cell count was 1380 cells and the nuclear translocation activity is 3% (inactive).

`COC(=O)CNc1nc(Cl)nc(N2CCC(C)CC2)n1`: the cell count came to 1320 cells and the nuclear translocation activity was -0.1% (inactive).

Take `COc1cc(/C=N\Nc2nc(-c3cccs3)c(NC(C)=O)s2)ccc1O`: the cell count came to 1300 cells and the nuclear translocation activity was 0.1% (inactive).

In the case of `Cc1ccc(C2CC(=O)NC(SCC(=O)OCc3ccccc3)=C2C#N)o1` (stereo unspecified), the cell count was 922 cells and the nuclear translocation activity is 47.9% (inactive).

On to `Cc1cc(=O)[nH]c(S)c1C#N`, for which the cell count was determined as 1290 cells and the nuclear translocation activity was -0.9% (inactive).

`COC(=O)c1cn(C(=O)c2ccc(Cl)cc2)c2ccccc12`: the cell count was 1100 cells and the nuclear translocation activity was -1.4% (inactive).

As to `Nc1nc(SC23CC4CC(CC(C4)C2)C3)ns1`, the cell count was 1340 cells and the nuclear translocation activity was 0.7% (inactive).
